Series [1] relates to Rattus norvegicus. As to the kind of experiment: Anticonvulsant activity administered orally to rat for the protective index of toxicity by maximal electroshock test; TD50/ED50. The class given is functional. Background: Protection in the maximal electroshock model is a classic sign of anticonvulsant action.
Series [2] deals with Mus musculus. Briefly: Anticonvulsant activity administered intra peritoneally to mouse for the protective index of toxicity by maximal electroshock test; T D50/ED50. The class given is functional.
Series [3] concerns Mus musculus. As to the kind of experiment: Anticonvulsant activity administered intra peritoneally to mouse for protective index of subcutaneous metrazol test. Format: functional.
Series [4] deals with Rattus norvegicus. Briefly: Anticonvulsant activity administered orally to rat for protective index of subcutaneous metrazol test. Format: functional.
Series [5] is described as follows: Anticonvulsant activity administered intra peritoneally to mouse for toxicity. The note with it: in vivo, ip.
Series [6] can be described thus: Anti convulsant activity administered intra peritoneally to mouse for toxicity at 4 hr with dose of 100 mg/kg; 3/4= No of animals exhibiting toxicity /No of animals tested. The class given is organism-based. Set-up: dose 100 mg/kg. The note with it: in vivo, ip.
Series [7] is described as follows: Anti convulsant activity administered intra peritoneally to mouse for toxicity at 0.5 hr with dose of 30 mg/kg; 0/4= No of animals exhibiting toxicity /No of animals tested. Further details: dose 30 mg/kg. As to conditions: in vivo, ip. The class given is organism-based.
Series [8] deals with Rattus norvegicus. Briefly: Anticonvulsant activity after oral administration of 30 mg/kg dose after 1 hr in rats;+ means 25% animals protected. Format: functional, organism-based. Further details: dose 30 mg/kg. The method in brief:
(§1)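 Oral dosing of rats at a single dose, compound dissolved or suspended in 0.5% methylcellulose. Protection in the MES or scMet test checked 15 min, 30 min, 1 h, 2 h and 4 h after dosing. Scored as 25/50/75/100% of animals protected (+ to ++++), – for none.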

Series [9] deals with Rattus norvegicus. As to the kind of experiment: Anticonvulsant activity after oral administration of 30 mg/kg dose after 2 hr in rats; +means 25% of the animal is protected. Format: functional, organism-based. Further details: dose 30 mg/kg. An outline of the steps: as §1
The test system of series [10] is Mus musculus. As to the kind of experiment: Anti convulsant activity administered intra peritoneally to mouse at maximal electroshock test at 0.5 hr after the drug administered with dose of 100 mg/kg; 2/3= No of animals protected /No of animals tested. Format: functional.
Series [11] in a line: Anti convulsant activity administered intra peritoneally to mouse for toxicity at 4 hr with dose of 30 mg/kg; 0/2= No of animals exhibiting toxicity /No of animals tested. The class given is organism-based. Set-up: dose 30 mg/kg. The note with it: in vivo, ip.
Series [12] has as its system Mus musculus. Briefly: Anti convulsant activity administered intra peritoneally to mouse at maximal electroshock test at 4 hr after the drug administered with dose of 30 mg/kg; 0/1= No of animals protected /No of animals tested. The class given is functional.
Series [13] relates to Rattus norvegicus. Briefly: Anticonvulsant activity after oral administration of 100 mg/kg dose after 2 hr in rats; ++means 50% of the animals protected. The class given is functional, organism-based. Set-up: dose 100 mg/kg. The method in brief:
as §1

Series [14] has as its system Mus musculus. Briefly: Anti convulsant activity administered intra peritoneally to mouse for subcutaneous metrazol test at 4 hr after the drug administered with dose of 100 mg/kg; 0/1= No of animals protected /No of animals tested. The class given is functional.
Series [15] is described as follows: Toxicity after oral administration of 100 mg/kg dose in rats;++++ means 100% animals exhibited toxicity. Format: organism-based. As to conditions: rat, in vivo. Further details: dose 100 mg/kg, route oral. The method in brief:
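Rats dosed orally with compound dissolved or suspended in 0.5% methylcellulose (0.04 mL per 10 g body weight). Anticonvulsant protection (MES or scMet) and toxicity scored at 15 min, 30 min, 1 h, 2 h and 4 h after dosing. Graded in steps of 25% of animals protected or showing toxicity.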

Series [16] has as its system Mus musculus. As to the kind of experiment: Anti convulsant activity administered intra peritoneally to mouse for subcutaneous metrazol test at 4 hr after the drug administered with dose of 30 mg/kg; 0/1= No of animals protected /No of animals tested. The class given is functional. The note with it: route intraperitoneal.
Series [17] relates to Mus musculus. Briefly: Anti convulsant activity administered intra peritoneally to mouse for subcutaneous metrazol test at 0.5 hr with dose of 30 mg/kg; 0/1= No of animals protected /No of animals tested. Format: functional.
Series [18] is described as follows: Anti convulsant activity administered intra peritoneally to mouse for subcutaneous metrazol test at 4 hr with dose of 300 mg/kg; 4/4= No of animals protected /No of animals tested. The class given is ADME, organism-based. Further details: dose 300 mg/kg.
The test system of series [19] is Mus musculus. As to the kind of experiment: Anti convulsant activity administered intra peritoneally to mouse at maximal electroshock test at 0.5 hr after the drug administered with dose of 300 mg/kg; 1/1= No of animals protected /No of animals tested. Format: functional.
Series [20] is described as follows: Anti convulsant activity administered intra peritoneally to mouse for toxicity at 4 hr with dose of 300 mg/kg; 2/2= No of animals exhibiting toxicity /No of animals tested. Format: organism-based. Further details: dose 300 mg/kg. As to conditions: in vivo, ip.
The subject of series [21] is Mus musculus. Briefly: Anti convulsant activity administered intra peritoneally to mouse at maximal electroshock test at 4 hr after the drug administered with dose of 100 mg/kg; 3/3= No of animals protected /No of animals tested. Format: functional.
The subject of series [22] is Mus musculus. Briefly: Anti convulsant activity administered intra peritoneally to mouse for subcutaneous metrazol test at 0.5 h with dose of 300 mg/kg; 0/1= No of animals protected /No of animals tested. Format: functional.
Series [23] has as its system Mus musculus. As to the kind of experiment: Anti convulsant activity administered intra peritoneally to mouse at maximal electroshock test at 4 hr after the drug administered with dose of 300 mg/kg; 1/1= No of animals protected /No of animals tested. Format: functional.
For series [24], the system named is Mus musculus. As to the kind of experiment: Anti convulsant activity administered intra peritoneally to mouse at maximal electroshock test at 0.5 h after the drug administered with dose of 30 mg/kg; 0/1= No of animals protected /No of animals tested. Format: functional.
Series [25] deals with Rattus norvegicus. Briefly: Anticonvulsant activity after oral administration of 30 mg/kg dose after 15 min in rats; + means 25% of the animal protected. Format: functional, organism-based. Further details: dose 30 mg/kg. The method in brief:
as §1

Series [26] has as its system Rattus norvegicus. Briefly: Anticonvulsant activity after oral administration of 100 mg/kg dose after 30 min in rats; ++ means 50% animals protected. The class given is functional, organism-based. Further details: dose 100 mg/kg. An outline of the steps:
as §1

In series [27] the test system is Mus musculus. As to the kind of experiment: Anti convulsant activity administered intra peritoneally to mouse for subcutaneous metrazol test at 0.5 hr with dose of 100 mg/kg; 0/1= No of animals protected /No of animals tested. The class given is functional.
For series [28], the system named is Mus musculus. Briefly: Anti convulsant activity administered intra peritoneally to mouse for subcutaneous metrazol test at 4 hr with dose of 300 mg/kg; 0/1= No of animals protected /No of animals tested. Format: functional.
A short description of series [29]: Anti convulsant activity administered intra peritoneally to mouse for toxicity at 0.5 hr with dose of 100 mg/kg; 0/8= No of animals exhibiting toxicity /No of animals tested. The class given is organism-based. Further details: dose 100 mg/kg. The note with it: in vivo, ip.
In series [30] the test system is Mus musculus. Briefly: Anti convulsant activity administered intra peritoneally to mouse at maximal electroshock test at 0.5 h after the drug administered with dose of 100 mg/kg; 1/3= No of animals protected /No of animals tested. The class given is functional.
For series [31], the system named is Rattus norvegicus. Briefly: Anticonvulsant activity after oral administration of 80 mg/kg dose after 2 hr in rats; + means 25% of the animal is protected. Format: functional, organism-based. Set-up: dose 80 mg/kg. The method in brief:
(§2)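 Maximal electroshock test in rats after oral dosing in 0.5% methylcellulose (0.04 mL per 10 g body weight). Protection read at 15 min, 30 min, 1 h, 2 h and 4 h after dosing. Graded as the percentage of animals protected, in steps of 25%.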

A short description of series [32]: Anti convulsant activity administered intra peritoneally to mouse for subcutaneous metrazol test at 4 hr with dose of 300 mg/kg; 3/4= No of animals protected /No of animals tested. Format: ADME, organism-based. Set-up: dose 300 mg/kg.
Series [33] is described as follows: Anti convulsant activity administered intra peritoneally to mouse for toxicity at 0.5 hr with dose of 100 mg/kg; 1/8= No of animals exhibiting toxicity /No of animals tested. The class given is organism-based. As to conditions: in vivo, ip. Further details: dose 100 mg/kg.
Series [34] is described as follows: Anti convulsant activity administered intra peritoneally to mouse for toxicity at 4 hr with dose of 100 mg/kg; 0/4= No of animals exhibiting toxicity /No of animals tested. The class given is organism-based. Set-up: dose 100 mg/kg. The note with it: in vivo, ip.
The nature of series [35]: Anti convulsant activity administered intra peritoneally to mouse for toxicity at 4 hr with dose of 300 mg/kg; 0/2= No of animals exhibiting toxicity /No of animals tested. Format: organism-based. Further details: dose 300 mg/kg. The note with it: in vivo, ip.
The test system of series [36] is Mus musculus. Briefly: Anti convulsant activity administered intra peritoneally to mouse at maximal electroshock test at 4 hr after the drug administered with dose of 100 mg/kg; 0/3= No of animals protected /No of animals tested. Format: functional.
The subject of series [37] is Rattus norvegicus. As to the kind of experiment: Anticonvulsant activity after oral administration of 80 mg/kg dose after 4 hr in rats;+ means 25% of the animals protected. Further details: dose 80 mg/kg. Format: functional, organism-based. An outline of the steps: as §2
In series [38] the test system is Rattus norvegicus. Briefly: Anticonvulsant activity after oral administration of 80 mg/kg dose after 15 min in rats; + means 25% of the animal protected. The class given is functional, organism-based. Set-up: dose 80 mg/kg. The method in brief: as §2
Series [39] concerns Rattus norvegicus. As to the kind of experiment: Anticonvulsant activity after oral administration of 80 mg/kg dose after 1 hr in rats;+means 25% animals protected. The class given is functional, organism-based. Further details: dose 80 mg/kg. An outline of the steps: as §2

Here are results for 3 compounds from ChEMBL document CHEMBL1138683 (J Med Chem, 2004).

Usually TD50 stands for the dose at which the toxic effect under study appears in half of the subjects.

Each structure is given as a SMILES string.

In the case of `CNC(=O)C1C(C)(C)C1(C)C`, the Ratio in the series on Rattus norvegicus [1] amounted to 2; with Mus musculus [2], 1.6. Further, the values for the Activity with Mus musculus [3] and in the series on Rattus norvegicus [4] were 3.9 and 3.6, respectively. Besides, the TD50 in series [5] turned out to be 153 mg/kg.

On to `CC1(C)C(C(=O)NC(N)=S)C1(C)C`, for which the Toxicity is 3 in series [6]; 0 in [7]; 0 in [11]; 100% animals exhibited toxicity in series [15]; 4 in series [18]; 2 in [20]. In [29], this compound yielded a Toxicity of 0. Further, the Activity with Rattus norvegicus [8] is reported as 25% animals protected; in the series on Rattus norvegicus [9] it was 25% animals protected; with Mus musculus [10], 2; in the series on Mus musculus [12], 0; with Mus musculus [14], 0; in the series with Mus musculus [16] it was 0. Also, the Activity turned out to be 0 in the series with Mus musculus [17]; 1 in the series on Mus musculus [19]; 3 in the series on Mus musculus [21]; 0 with Mus musculus [22]; 1 in the series on Mus musculus [23]; 0 in the series with Mus musculus [24]. Moreover, the Activity in the series on Rattus norvegicus [25] is 25% animals protected; with Rattus norvegicus [26], 25% animals protected; in the series with Mus musculus [27], 0; with Mus musculus [28], 0. The “Anticonvulsant Activity” value with Rattus norvegicus [13] is 50% of the animals protected.

For the compound `CNC(=O)N(C)C(=O)C1C(C)(C)C1(C)C`, the Toxicity in series [7] is given as 0; in series [11] it was 0; in [32], 3; in [33] it was 1; in [34], 0; in series [35], 0. Moreover, the Activity with Mus musculus [30] turned out to be 1; with Rattus norvegicus [31], 25% animals protected; in the series on Mus musculus [12], 0; in the series with Mus musculus [14], 0; in the series with Mus musculus [16], 0; in the series with Mus musculus [17], 0. Further, the Activity in the series with Mus musculus [19] was found to be 1; in the series on Mus musculus [22], 0; in the series on Mus musculus [36], 0; in the series with Rattus norvegicus [37], 25% animals protected; in the series with Rattus norvegicus [38], 25% animals protected; in the series with Mus musculus [23], 1. Also, the Activity is 25% animals protected in the series with Rattus norvegicus [39], 0 in the series on Mus musculus [24], 0 in the series on Mus musculus [27] and 0 in the series with Mus musculus [28].
